Reference: ChEMBL document CHEMBL1649446, “Comparative antipneumococcal activities of sulopenem and other drugs” (2009)
Converted amounts (≈) assume the structure as drawn.

How the values were obtained:
Type in all cases: functional
Streptococcus pneumoniae [1] = test: Antimicrobial activity against Streptococcus pneumoniae isolate 24 by agar dilution method
Streptococcus pneumoniae [2] = test: Antimicrobial activity against Streptococcus pneumoniae isolate 3282 by agar dilution method
Streptococcus pneumoniae [3] = test: Antimicrobial activity against Streptococcus pneumoniae isolate 1384 by agar dilution method
Procedure, shortened: (§1)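 Agar dilution MIC on Mueller-Hinton agar with 5% sheep blood, inocula 10^4 CFU/spot; amoxicillin-clavulanate combined 1:2; S. pneumoniae ATCC 49619 quality control each run.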

Streptococcus pneumoniae [4] = test: Antimicrobial activity against Streptococcus pneumoniae isolate 3412 by agar dilution method; procedure, shortened: as §1
Streptococcus pneumoniae [5] = test: Antimicrobial activity against Streptococcus pneumoniae isolate 3455 by agar dilution method
Streptococcus pneumoniae [6] = test: Antimicrobial activity against Streptococcus pneumoniae 7 by time-kill analysis
Procedure, shortened: (§2)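 Time-kill in cation-adjusted Mueller-Hinton broth with 5% lysed horse blood; inocula 5 × 105 to 5 × 10^6 CFU/ml; drugs at MIC, 2× and 4× MIC; 35°C shaking water bath; viable counts at 0, 3, 6, 12, 24 h. Bactericidal = ≥3 log10 CFU/ml (99.9%) drop from original inoculum; 90%/99%/99.9% killing scored per strain.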

Streptococcus pneumoniae [7] = test: Antimicrobial activity against Streptococcus pneumoniae isolate 37 by agar dilution method; procedure, shortened: as §1
Streptococcus pneumoniae [8] = test: Antimicrobial activity against Streptococcus pneumoniae isolate 1424 by agar dilution method; procedure, shortened: as §1
Streptococcus pneumoniae [9] = test: Antimicrobial activity against Streptococcus pneumoniae isolate 1055 by agar dilution method
Streptococcus pneumoniae [10] = test: Antimicrobial activity against Streptococcus pneumoniae isolate 4747 by agar dilution method; procedure, shortened: as §1
Streptococcus pneumoniae [11] = test: Antimicrobial activity against Streptococcus pneumoniae isolate 1147 by agar dilution method; procedure, shortened: as §1
Streptococcus pneumoniae [12] = test: Antimicrobial activity against Streptococcus pneumoniae 2 by time-kill analysis; procedure, shortened: as §2
Streptococcus pneumoniae [13] = test: Antimicrobial activity against Streptococcus pneumoniae isolate 3263 by agar dilution method
Streptococcus pneumoniae [14] = test: Antimicrobial activity against Streptococcus pneumoniae 9 by time-kill analysis
Procedure, shortened: as §2, with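 “12 and” for “12,”, “if” for “=”, “reduction” for “drop”, “90% and 99%” for “90%/99%/99.9%”, “also scored.” for “scored per strain.”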

Streptococcus pneumoniae [15] = test: Antimicrobial activity against Streptococcus pneumoniae isolate 3458 by agar dilution method
Streptococcus pneumoniae [16] = test: Antimicrobial activity against Streptococcus pneumoniae isolate 1397 by agar dilution method; procedure, shortened: as §1
Streptococcus pneumoniae [17] = test: Antimicrobial activity against Streptococcus pneumoniae 19A by agar dilution method; procedure, shortened: as §1
Streptococcus pneumoniae [18] = test: Antimicrobial activity against Streptococcus pneumoniae 1 by time-kill analysis
Procedure, shortened: as §2, with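 “12 and” for “12,”, “if” for “=”, “reduction” for “drop”, “90% and 99%” for “90%/99%/99.9%”, “also scored.” for “scored per strain.”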

Streptococcus pneumoniae [19] = test: Antimicrobial activity against Streptococcus pneumoniae 6 by time-kill analysis; procedure, shortened: as §2
Streptococcus pneumoniae [20] = test: Antimicrobial activity against Streptococcus pneumoniae isolate 33 by agar dilution method; procedure, shortened: as §1
Streptococcus pneumoniae [21] = test: Antimicrobial activity against Streptococcus pneumoniae 8 by time-kill analysis; procedure, shortened: as §2
Streptococcus pneumoniae [22] = test: Antimicrobial activity against Streptococcus pneumoniae isolate 2880 by agar dilution method; procedure, shortened: as §1
Streptococcus pneumoniae [23] = test: Antimicrobial activity against Streptococcus pneumoniae 10 by time-kill analysis; procedure, shortened: as §2
Streptococcus pneumoniae [24] = test: Antimicrobial activity against Streptococcus pneumoniae isolate 3260 by agar dilution method
Streptococcus pneumoniae [25] = test: Antimicrobial activity against Streptococcus pneumoniae isolate 2686 by agar dilution method; procedure, shortened: as §1
Streptococcus pneumoniae [26] = test: Antimicrobial activity against Streptococcus pneumoniae isolate 2688 by agar dilution method; procedure, shortened: as §1
Streptococcus pneumoniae [27] = test: Antimicrobial activity against Streptococcus pneumoniae isolate 3791 by agar dilution method; procedure, shortened: as §1
Streptococcus pneumoniae [28] = test: Antimicrobial activity against Streptococcus pneumoniae 3 by time-kill analysis; procedure, shortened: as §2
Streptococcus pneumoniae [29] = test: Antimicrobial activity against Streptococcus pneumoniae isolate 4755 by agar dilution method; procedure, shortened: as §1
Streptococcus pneumoniae [30] = test: Antimicrobial activity against Streptococcus pneumoniae isolate 3587 by agar dilution method
Streptococcus pneumoniae [31] = test: Antimicrobial activity against Streptococcus pneumoniae isolate 3275 by agar dilution method; procedure, shortened: as §1
Streptococcus pneumoniae [32] = test: Antimicrobial activity against Streptococcus pneumoniae isolate 1564 by agar dilution method
Streptococcus pneumoniae [33] = test: Antimicrobial activity against Streptococcus pneumoniae isolate 2874 by agar dilution method; procedure, shortened: as §1
Streptococcus pneumoniae [34] = test: Antimicrobial activity against penicillin-intermediate Streptococcus pneumoniae by agar dilution method
Streptococcus pneumoniae [35] = test: Antimicrobial activity against Streptococcus pneumoniae isolate 2617 by agar dilution method; procedure, shortened: as §1
Streptococcus pneumoniae [36] = test: Antimicrobial activity against Streptococcus pneumoniae 12 by time-kill analysis; procedure, shortened: as §2
Streptococcus pneumoniae [37] = test: Antimicrobial activity against Streptococcus pneumoniae isolate 1394 by agar dilution method
Streptococcus pneumoniae [38] = test: Antimicrobial activity against penicillin-susceptible Streptococcus pneumoniae by agar dilution method
Streptococcus pneumoniae [39] = test: Antimicrobial activity against Streptococcus pneumoniae isolate 3346 by agar dilution method
Streptococcus pneumoniae [40] = test: Antimicrobial activity against Streptococcus pneumoniae 4 by time-kill analysis; procedure, shortened: as §2
Streptococcus pneumoniae [41] = test: Antimicrobial activity against Streptococcus pneumoniae isolate 3681 by agar dilution method; procedure, shortened: as §1
Streptococcus pneumoniae [42] = test: Antimicrobial activity against Streptococcus pneumoniae isolate 1146 by agar dilution method; procedure, shortened: as §1
Streptococcus pneumoniae [43] = test: Antimicrobial activity against Streptococcus pneumoniae 5 by time-kill analysis
Procedure, shortened: as §2, with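 “12 and” for “12,”, “if” for “=”, “reduction” for “drop”, “90% and 99%” for “90%/99%/99.9%”, “also scored.” for “scored per strain.”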

Streptococcus pneumoniae [44] = test: Antimicrobial activity against penicillin-resistant Streptococcus pneumoniae by agar dilution method; procedure, shortened: as §1
Streptococcus pneumoniae [45] = test: Antimicrobial activity against Streptococcus pneumoniae isolate 3374 by agar dilution method; procedure, shortened: as §1
Streptococcus pneumoniae [46] = test: Antimicrobial activity against Streptococcus pneumoniae isolate 3481 by agar dilution method; procedure, shortened: as §1
Streptococcus pneumoniae [47] = test: Antimicrobial activity against Streptococcus pneumoniae 11 by time-kill analysis; procedure, shortened: as §2

SMILES: C[C@@H](O)[C@H]1C(=O)N2C(C(=O)O)=C(S[C@@H]3CN[C@H](C(=O)N(C)C)C3)[C@H](C)[C@H]12 [MEROPENEM]
- MIC (Streptococcus pneumoniae [1]): 0.5 µg/mL (≈ 1.3 µM)
- MIC (Streptococcus pneumoniae [2]): 0.25 µg/mL (≈ 0.652 µM)
- MIC (Streptococcus pneumoniae [3]): 0.25 µg/mL (≈ 0.652 µM)
- MIC (Streptococcus pneumoniae [4]): 0.25 µg/mL (≈ 0.652 µM)
- MIC (Streptococcus pneumoniae [5]): 1 µg/mL (≈ 2.61 µM)
- MIC (Streptococcus pneumoniae [6]): 1 µg/mL (≈ 2.61 µM)
- MIC (Streptococcus pneumoniae [7]): 1 µg/mL (≈ 2.61 µM)
- MIC (Streptococcus pneumoniae [8]): 0.5 µg/mL (≈ 1.3 µM)
- MIC (Streptococcus pneumoniae [9]): 0.5 µg/mL (≈ 1.3 µM)
- MIC (Streptococcus pneumoniae [10]): 0.25 µg/mL (≈ 0.652 µM)
- MIC (Streptococcus pneumoniae [11]): 2 µg/mL (≈ 5.22 µM)
- MIC (Streptococcus pneumoniae [12]): 0.008 µg/mL (≈ 0.0209 µM)
- MIC (Streptococcus pneumoniae [13]): 0.25 µg/mL (≈ 0.652 µM)
- MIC (Streptococcus pneumoniae [14]): 0.12 µg/mL (≈ 0.313 µM)
- MIC (Streptococcus pneumoniae [15]): 1 µg/mL (≈ 2.61 µM)
- MIC (Streptococcus pneumoniae [16]): 0.5 µg/mL (≈ 1.3 µM)
- MIC50 (Streptococcus pneumoniae [17]): 1 µg/mL (≈ 2.61 µM)
- MIC90 (Streptococcus pneumoniae [17]): 1 µg/mL (≈ 2.61 µM)
- MIC (Streptococcus pneumoniae [18]): 0.016 µg/mL (≈ 0.0417 µM)
- MIC (Streptococcus pneumoniae [19]): 0.12 µg/mL (≈ 0.313 µM)
- MIC (Streptococcus pneumoniae [20]): 1 µg/mL (≈ 2.61 µM)
- MIC (Streptococcus pneumoniae [21]): 1 µg/mL (≈ 2.61 µM)
- MIC (Streptococcus pneumoniae [22]): 0.5 µg/mL (≈ 1.3 µM)
- MIC (Streptococcus pneumoniae [23]): 0.06 µg/mL (≈ 0.156 µM)
- MIC (Streptococcus pneumoniae [24]): 0.25 µg/mL (≈ 0.652 µM)
- MIC (Streptococcus pneumoniae [25]): 0.5 µg/mL (≈ 1.3 µM)
- MIC (Streptococcus pneumoniae [26]): 0.5 µg/mL (≈ 1.3 µM)
- MIC (Streptococcus pneumoniae [27]): 0.25 µg/mL (≈ 0.652 µM)
- MIC (Streptococcus pneumoniae [28]): 0.25 µg/mL (≈ 0.652 µM)
- MIC (Streptococcus pneumoniae [29]): 0.25 µg/mL (≈ 0.652 µM)
- MIC (Streptococcus pneumoniae [30]): 0.5 µg/mL (≈ 1.3 µM)
- MIC (Streptococcus pneumoniae [31]): 0.125 µg/mL (≈ 0.326 µM)
- MIC (Streptococcus pneumoniae [32]): 0.125 µg/mL (≈ 0.326 µM)
- MIC (Streptococcus pneumoniae [33]): 1 µg/mL (≈ 2.61 µM)
- MIC50 (Streptococcus pneumoniae [34]): 0.06 µg/mL (≈ 0.156 µM)
- MIC90 (Streptococcus pneumoniae [34]): 0.25 µg/mL (≈ 0.652 µM)
- MIC (Streptococcus pneumoniae [35]): 0.25 µg/mL (≈ 0.652 µM)
- MIC (Streptococcus pneumoniae [36]): 0.5 µg/mL (≈ 1.3 µM)
- MIC (Streptococcus pneumoniae [37]): 0.5 µg/mL (≈ 1.3 µM)
- MIC50 (Streptococcus pneumoniae [38]): 0.016 µg/mL (≈ 0.0417 µM)
- MIC90 (Streptococcus pneumoniae [38]): 0.016 µg/mL (≈ 0.0417 µM)
- MIC (Streptococcus pneumoniae [39]): 0.25 µg/mL (≈ 0.652 µM)
- MIC (Streptococcus pneumoniae [40]): 0.5 µg/mL (≈ 1.3 µM)
- MIC (Streptococcus pneumoniae [41]): 0.25 µg/mL (≈ 0.652 µM)
- MIC (Streptococcus pneumoniae [42]): 1 µg/mL (≈ 2.61 µM)
- MIC (Streptococcus pneumoniae [43]): 2 µg/mL (≈ 5.22 µM)
- MIC50 (Streptococcus pneumoniae [44]): 0.5 µg/mL (≈ 1.3 µM)
- MIC90 (Streptococcus pneumoniae [44]): 0.5 µg/mL (≈ 1.3 µM)
- MIC (Streptococcus pneumoniae [45]): 0.25 µg/mL (≈ 0.652 µM)
- MIC (Streptococcus pneumoniae [46]): 0.25 µg/mL (≈ 0.652 µM)
- MIC (Streptococcus pneumoniae [47]): 1 µg/mL (≈ 2.61 µM)
